Columns and labels:
Histamine H1 receptor = Histamine H1 receptor (Homo sapiens, UniProt P35367); experiment: In vitro binding affinity towards histamine H1 receptor expressed in CHO-K1 cells; assay type: cell-based
[1] = target: T1, Polyunsaturated fatty acid 5-lipoxygenase (Homo sapiens, UniProt P09917); experiment: In vitro inhibitory activity against 5-lipoxygenase in a human whole blood assay; assay type: tissue-based
T1 sequence (P09917 whole entry): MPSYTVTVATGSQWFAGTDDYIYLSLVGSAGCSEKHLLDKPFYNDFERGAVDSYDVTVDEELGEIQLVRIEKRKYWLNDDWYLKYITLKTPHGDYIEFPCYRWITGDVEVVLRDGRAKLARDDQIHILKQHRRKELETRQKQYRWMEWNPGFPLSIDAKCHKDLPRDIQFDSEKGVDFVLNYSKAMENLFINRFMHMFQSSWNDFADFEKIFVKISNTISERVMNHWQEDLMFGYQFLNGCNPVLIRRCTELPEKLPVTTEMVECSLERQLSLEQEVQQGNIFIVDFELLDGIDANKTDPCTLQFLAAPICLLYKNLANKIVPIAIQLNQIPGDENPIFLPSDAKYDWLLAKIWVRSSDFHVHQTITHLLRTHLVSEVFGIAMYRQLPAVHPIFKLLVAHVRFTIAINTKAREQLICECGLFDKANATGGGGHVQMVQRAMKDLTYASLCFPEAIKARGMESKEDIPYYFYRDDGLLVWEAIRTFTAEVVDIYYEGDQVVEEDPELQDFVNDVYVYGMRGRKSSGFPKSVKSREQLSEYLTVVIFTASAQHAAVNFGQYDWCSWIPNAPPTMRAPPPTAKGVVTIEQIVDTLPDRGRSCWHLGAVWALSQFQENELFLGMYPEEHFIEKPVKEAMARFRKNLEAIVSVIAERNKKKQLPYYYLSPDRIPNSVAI

Rattus norvegicus = species: Rattus norvegicus; experiment: Intrinsic clearance of compound against NADPH-fortified rat liver microsomes; assay type: ADME, Microsome
Summary of the method: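 Compound incubated with NADPH-fortified rat liver microsomes to measure metabolic stability. Intrinsic clearance is reported as µL/min/mg protein.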

[2] = target: T2, Polyunsaturated fatty acid 5-lipoxygenase (Rattus norvegicus, UniProt P12527); experiment: In vitro inhibitory activity against 5-lipoxygenase in an RBL-2H3 cell lysate; assay type: cell-based
T2 sequence (P12527 whole entry): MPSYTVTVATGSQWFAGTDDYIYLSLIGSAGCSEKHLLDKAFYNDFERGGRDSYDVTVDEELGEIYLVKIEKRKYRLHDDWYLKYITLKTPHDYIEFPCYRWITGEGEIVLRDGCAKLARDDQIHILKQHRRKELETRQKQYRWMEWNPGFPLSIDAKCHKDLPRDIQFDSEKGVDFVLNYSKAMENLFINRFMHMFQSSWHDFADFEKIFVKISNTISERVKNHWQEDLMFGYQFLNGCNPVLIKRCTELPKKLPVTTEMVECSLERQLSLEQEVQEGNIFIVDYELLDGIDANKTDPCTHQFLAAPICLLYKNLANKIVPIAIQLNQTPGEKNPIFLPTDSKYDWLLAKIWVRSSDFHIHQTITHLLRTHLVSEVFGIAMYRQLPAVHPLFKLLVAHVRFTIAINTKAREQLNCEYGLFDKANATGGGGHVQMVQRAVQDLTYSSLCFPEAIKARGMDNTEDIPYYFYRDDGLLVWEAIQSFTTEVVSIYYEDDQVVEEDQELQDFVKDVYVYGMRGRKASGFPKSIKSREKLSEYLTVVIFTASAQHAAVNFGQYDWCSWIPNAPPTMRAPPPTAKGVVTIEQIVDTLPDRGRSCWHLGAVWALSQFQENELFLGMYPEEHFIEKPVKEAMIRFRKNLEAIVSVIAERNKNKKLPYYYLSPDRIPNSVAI

[3] = Permeability in Caco-2 cells of compound; assay type: ADME, cell-based; conditions: human
Summary of the method: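 Permeability measured across Caco-2 cells and reported as apparent permeability (Papp) in cm/sec.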

Sequence of Histamine H1 receptor (P35367 whole entry): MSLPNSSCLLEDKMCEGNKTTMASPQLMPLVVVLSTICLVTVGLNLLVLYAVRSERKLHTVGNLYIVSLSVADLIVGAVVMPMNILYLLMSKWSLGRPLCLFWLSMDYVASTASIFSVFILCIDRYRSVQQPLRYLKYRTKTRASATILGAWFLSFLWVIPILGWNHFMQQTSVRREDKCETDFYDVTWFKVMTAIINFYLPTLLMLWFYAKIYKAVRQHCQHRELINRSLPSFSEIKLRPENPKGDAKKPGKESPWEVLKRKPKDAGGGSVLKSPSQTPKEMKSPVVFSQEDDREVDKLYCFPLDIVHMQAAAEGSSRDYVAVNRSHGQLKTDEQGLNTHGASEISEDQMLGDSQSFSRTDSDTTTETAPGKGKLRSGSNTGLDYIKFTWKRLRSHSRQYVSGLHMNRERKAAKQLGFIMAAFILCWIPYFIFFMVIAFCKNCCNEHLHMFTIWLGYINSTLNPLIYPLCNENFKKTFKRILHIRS

| Ki (Histamine H1 receptor) | IC50 [1] | SMILES | Clint (Rattus norvegicus) | IC50 [2] | Permeability [3] |
| --- | --- | --- | --- | --- | --- |
| 50 nM |  | NC(=O)N(O)CCC#C[C@@H]1CC[C@@H](CN2CCN([C@H](c3ccccc3)c3ccc(Cl)cc3)CC2)O1 |  |  |  |
| 190 nM | 3500 nM | CC(C#Cc1ccc(CN2CCN([C@H](c3ccccc3)c3ccc(Cl)cc3)CC2)o1)N(O)C(N)=O (some centres undefined) |  |  |  |
|  | 170 nM | NC(=O)N(O)CCC#Cc1ccc(CN2CCN(C(c3ccc(F)cc3)c3ccc(F)cc3)CC2)o1 |  | < 200 nM |  |
| 180 nM | 510 nM | NC(=O)N(O)CCC#C[C@H]1CC[C@H](CN2CCN([C@H](c3ccccc3)c3ccc(Cl)cc3)CC2)O1 |  |  |  |
| 660 nM | 140 nM | NC(=O)N(O)CCC#C[C@@H]1CC[C@@H](CN2CCN(C(c3ccc(F)cc3)c3ccc(F)cc3)CC2)O1 |  |  |  |

| SMILES | Ki (Histamine H1 receptor) | IC50 [1] | Clint (Rattus norvegicus) | IC50 [2] | Permeability [3] |
| --- | --- | --- | --- | --- | --- |
| NC(=O)N(O)CCC#Cc1ccc(CN2CCN([C@H](c3ccccc3)c3ccc(Cl)cc3)CC2)o1 |  | 420 nM | 33 ul min-1 (mg of protein)-1 | < 200 nM | 6e-06 cm/s |
| NC(=O)N(O)CCC#C[C@@H]1CC[C@@H](COc2ccc(F)cc2)O1 |  | 117 nM |  |  |  |
